Test results published in ChEMBL document CHEMBL1126690, “2'-substituted chalcone derivatives as inhibitors of interleukin-1 biosynthesis” (J Med Chem, 1993).

Assays:
Type in all cases: functional
[1] = species on record: Homo sapiens; experiment: (§1) Inhibition of the production of Interleukin-1-beta from human peripheral blood monocytes stimulated with lipopolysaccharide (LPS)
Procedure, shortened: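 Drug in DMSO (1.0 μL) added, 60 min preincubation, then LPS (Salmonella typhimurium; 1.0 μg/mL stock, 20 μL/well). After 20 h, supernatant IL-1β by ELISA; MTT viability on cells.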

[2] = species on record: Homo sapiens; experiment: (§2) Inhibition of the production of Interleukin-1-beta from human peripheral blood monocytes stimulated with lipopolysaccharide (LPS) at 10 uM
[3] = species on record: Homo sapiens; experiment: as §2; remark: listed apart in the source
Procedure, shortened: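 Elutriated human monocytes in RPMI 1640 + 5% FBS, drug added in DMSO 60 min before LPS (Salmonella typhimurium). Tested at 10 μM, the highest concentration assayed. After 20 h, supernatant IL-1β measured by ELISA in duplicate; percent inhibition vs control; MTT viability checked.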

[4] = system: Mus musculus; experiment: In vivo activity expressed as percentage survival at 600 mg/kg in mouse septic shock model
Procedure, shortened: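 Female C57Bl/6 mice (18–20 g), groups of 10, given LPS ip (E. coli 0127:B8, in 0.9% saline, 40 mg/kg). Compound in 0.25% methylcellulose (beadmilled 60 min) dosed orally by gavage 20 min later (0.1 mL/g), then every 4 h for 24 h; vehicle controls. Deaths recorded over 3 days; percent survival, χ² at p<0.05, mean of three experiments.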

[5] = species on record: Homo sapiens; experiment: as §1; remark: listed apart in the source
Procedure, shortened: (§3)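 Human monocytes elutriated from whole blood, 2×10^6 cells/well in RPMI 1640 + 5% FBS. Drug in DMSO (1.0 μL) added, 60 min preincubation, then LPS (Salmonella typhimurium; 1.0 μg/mL stock, 20 μL/well). After 20 h, supernatant IL-1β by ELISA; MTT viability on cells.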

[6] = species on record: Homo sapiens; experiment: Inhibition of the production of Interleukin-1-beta from human peripheral blood monocytes stimulated with lipopolysaccharide (LPS).; procedure, shortened: as §3

Row | IC50 [1] | Compound | further results
1 | 1650 nM | COC(=O)c1cccc(/C=C/C(=O)c2c(OC)cc(OC)cc2OC)c1 | 
2 |  | O=C(O)c1ccccc1C(=O)/C=C/c1ccccc1 | inhibition at 10 µM [2]: 37%
3 | 6200 nM | O=C(/C=C/c1ccccc1)c1ccccn1 | 
4 | 1520 nM | O=C(/C=C/c1ccccc1)c1ccccc1[N+](=O)[O-] | 
5 | 5750 nM | O=C(/C=C/c1ccccc1)c1cccs1 | 
6 | 5400 nM | COc1cc(OC)c(C(O)/C=C/c2ccccc2)c(OC)c1 (configuration not stated) | 
7 | 5170 nM | COc1cc(OC)c(C(=O)/C(C)=C/c2ccccc2)c(OC)c1 | 
8 |  | COc1cc(C(=O)/C=C/c2ccc(N(C)C)cc2)cc(OC)c1OC | inhibition at 10 µM [3]: 0%
9 |  | O=C(/C=C/c1ccccc1)c1ccc([N+](=O)[O-])cc1 | inhibition at 10 µM [2]: 0%
10 | 1010 nM | COc1cc(OC)c(C(=O)/C=C/c2ccc(C(=O)N(C)c3nccs3)cc2)c(OC)c1 | 
11 |  | CS(=O)(=O)Nc1ccccc1C(=O)/C=C/c1ccccc1 | inhibition at 10 µM [3]: 0%
12 | 592 nM | COc1cc(OC)c(C(=O)/C=C/c2ccncc2)c(OC)c1 | 
13 | 596 nM | COc1cc(OC)c(C(=O)/C=C/c2ccccn2)c(OC)c1 | 
14 | 2230 nM | COc1ccccc1C(=O)/C=C/c1ccccc1 | 
15 |  | COc1cc(OC)c(C(=O)/C=C(\C)c2ccccc2)c(OC)c1 | inhibition at 10 µM [2]: 0%
16 | 2000 nM | COc1cccc(/C=C/C(=O)c2ccccc2)c1OC | 
17 | 609 nM | CCOc1ccccc1C(=O)/C=C/c1ccccc1 | 
18 | 748 nM | O=C(/C=C/c1ccccc1)c1ccccc1C(F)(F)F | 
19 | 1770 nM | CN(C)c1ccccc1C(=O)/C=C/c1ccccc1 | 
20 | 1330 nM | COc1cc(OC)c(C(=O)/C=C/c2cccnc2)c(OC)c1 | 
21 | 2230 nM | O=C(/C=C/c1ccccc1)c1ccccc1OCc1ccccc1 | 
22 |  | COc1cc(OC)c(C(/C=C/c2ccccc2)=N/O)c(OC)c1 | Inhibition [5]: 34%

Row | IC50 [1] | Compound | further results
23 |  | COc1cc(OC)c(C/C=C/c2ccccc2)c(OC)c1 | inhibition at 10 µM [3]: 0%
24 | 503 nM | COc1cc(OC)c(C(=O)/C=C/c2cccc(C(=O)Nc3nccs3)c2)c(OC)c1 | 
25 | 1730 nM | CC(=O)Nc1ccccc1C(=O)/C=C/c1ccccc1 | 
26 | 6760 nM | COc1cc(OC)c(C(=O)/C=C/c2cccc(C(=O)O)c2)c(OC)c1 | 
27 |  | COC(=O)c1ccc(C(=O)/C=C/c2ccccc2)cc1 | inhibition at 10 µM [2]: 5%
28 | 1840 nM | COc1cc(C(=O)/C=C/c2ccccc2)cc(OC)c1OC | 
29 | 1630 nM | COc1cc(OC)c(C(=O)/C=C/c2cccc(C(=O)Nc3cccnc3)c2)c(OC)c1 | 
30 | 2800 nM | COc1cc(OC)c(C(=O)/C=C/c2ccc(C(=O)N(C)C)cc2)c(OC)c1 | 
31 | 577 nM | COc1cc(OC)c(C(=O)/C=C/c2cccc(C(=O)Nc3ccccc3)c2)c(OC)c1 | 
32 | 1800 nM | COc1cccc(/C=C/C(=O)c2c(OC)cc(OC)cc2OC)c1 | 
33 | 1670 nM | COc1cccc(C(=O)/C=C/c2ccccc2)c1OC | 
34 |  | COc1cc(OC)c(C(=O)C=C(c2ccccc2)c2ccccc2)c(OC)c1 | inhibition at 10 µM [2]: 0%
35 | 311 nM | COc1cc(OC)c(C(=O)/C=C/c2ccnc3ccccc23)c(OC)c1 | 
36 | 6230 nM | COc1cc(OC)c(C(=O)/C=C/c2ccc(C(=O)O)cc2)c(OC)c1 | 
37 |  | COc1cc(OC)c(C(=O)CCc2ccccc2)c(OC)c1 | inhibition at 10 µM [3]: 0%
38 | 1790 nM | COc1cc(OC)c(C(=O)/C=C/c2ccc(C(N)=O)cc2)c(OC)c1 | 
39 |  | O=C(Nc1nccs1)c1ccc(/C=C/C(=O)c2ccccc2C(=O)O)cc1 | inhibition at 10 µM [3]: 22%
40 | 1150 nM | COc1cccc(OC)c1C(=O)/C=C/c1ccccc1 | 
41 | 1710 nM | COc1ccc(C(=O)/C=C/c2ccccc2)c(OC)c1OC | 
42 | 5500 nM | CN(C)C(=O)c1ccccc1C(=O)/C=C/c1ccccc1 | 
43 |  | CCOc1ccc(C(=O)/C=C/c2ccccc2)cc1 | inhibition at 10 µM [2]: 15%
44 | 1660 nM | O=C(/C=C/c1ccccc1)c1ccccc1Br | 

Row | IC50 [1] | Compound | further results
45 |  | COc1cc(OC)c(C(=O)NCc2ccccc2)c(OC)c1 | inhibition at 10 µM [3]: 0%
46 | 1290 nM | COc1cc(OC)c(C(=O)/C=C/c2c(F)cccc2F)c(OC)c1 | 
47 | 6500 nM | Cc1cc(C)c(C(=O)/C=C/c2ccccc2)c(C)c1 | 
48 | 803 nM | COc1cc(OC)c(C(=O)/C=C/c2ccc(C(=O)Nc3ccccc3)cc2)c(OC)c1 | 
49 | 2330 nM | COc1ccc(/C=C/C(=O)c2ccccc2)cc1OC | 
50 | 5850 nM | O=C(/C=C/c1ccccc1)c1ccccc1NS(=O)(=O)C(F)(F)F | 
51 | 1650 nM | CCOc1ccccc1C(=O)/C=C/c1ccncc1 | 
52 | 3800 nM | COc1cc(OC)c(C(=O)/C=C/c2nccn2C)c(OC)c1 | 
53 | 693 nM | COc1cc(OC)c(C(=O)/C=C/c2cnccn2)c(OC)c1 | 
54 | 1930 nM | COC(=O)c1ccc(/C=C/C(=O)c2c(OC)cc(OC)cc2OC)cc1 | 
55 |  | COc1cc(OC)c(NC(=O)/C=C/c2ccccc2)c(OC)c1 | inhibition at 10 µM [3]: 0%
56 |  | COc1cc(OC)c(C(=O)c2ccc(-c3ccccc3)cc2)c(OC)c1 | inhibition at 10 µM [3]: 26%
57 | 1080 nM | O=C(/C=C/c1ccccc1)c1c(Cl)cccc1Cl | 
58 |  | COc1cc(OC)c(C(=O)/C=C/c2ccccc2)c(OC)c1 | IC50 [6]: 1250 nM
59 | 1410 nM | O=C(/C=C/c1ccccc1)c1c2ccccc2cc2ccccc12 | 
60 | 4300 nM | O=C(/C=C/c1ccccc1)c1ccccc1O [2'-HYDROXYCHALCONE] | 
61 |  | COc1ccc(C(=O)/C=C/c2ccccc2)cc1OC [3',4'-DIMETHOXYCHALCONE] | inhibition at 10 µM [2]: 44%
62 | 6130 nM | O=C(/C=C/c1ccccc1)c1ccc(O)cc1 [4'-HYDROXYCHALCONE] | 
63 |  | COc1ccc(C(=O)/C=C/c2ccccc2)cc1 [4'-METHOXYCHALCONE] | inhibition at 10 µM [2]: 29%
64 | 6280 nM | O=C(/C=C/c1ccccc1)c1ccccc1 [CHALCONE] | 

Row | Compound | IC50 [1] | further results
65 | COC(=O)c1ccccc1C(=O)/C=C/c1ccc(C(=O)Nc2nccs2)cc1 | 2030 nM | survival at 600 mg/kg [4]: 30%
66 | COc1cc(OC)c(C(=O)/C=C/c2ccc(C(=O)Nc3nccs3)cc2)c(OC)c1 | 355 nM | survival at 600 mg/kg [4]: 55%
67 | COc1cc(OC)c(C(=O)/C=C/c2ccc(C(=O)Nc3cccnc3)cc2)c(OC)c1 | 793 nM | survival at 600 mg/kg [4]: 50%
68 | COC(=O)c1ccccc1C(=O)/C=C/c1ccccc1 | 1950 nM | survival at 600 mg/kg [4]: 20%
